Screening results (PubChem BioAssay)
Sampled rows, rich in hits. Any-hit rate of the full collection: about 2.6%.
Rce1 inhib = yeast Ras-converting enzyme inhibition; yeast membranes, quenched prenylated peptide cleavage fluorescence; calls only; 290,000 compounds, 0.27% hits; AID 2563;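 active = fall in fluorescence gain of 50% or more versus controls, with final raw signal at or below 3038400; inconclusive = same 50% fall but final raw signal above 3038400; inactive = fall in fluorescence gain under 50%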;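 note: plate controls were neutral control wells for no effect and wells lacking membranes for full effect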
Rin1 Abl inh = inhibitors of human Rin1-Abl protein interaction; 360,000 compounds, 0.4% hits; TR-FRET Rin1/Abl binding, biochemical; inhibition, % at 7.35 µM; P00519+Q13671; in the data active = inhibition above about 5%, passing the limit was not always enough
GRK2 aptamer HTS = human GRK2 inhibition via aptamer displacement; AID 488847; bead flow cytometry, FAM-aptamer displacement from GRK2; P25098; 330,000 compounds, 0.59% hits; inhibition of aptamer binding, % at 10 µM;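 active = inhibition of aptamer binding above 40%, roughly 3 SD of noise, on plates passing a quality check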;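 note: median bead fluorescence of bound FAM aptamer so fluorescent compounds give negative values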
Target sequence (P25098 whole entry, looked up): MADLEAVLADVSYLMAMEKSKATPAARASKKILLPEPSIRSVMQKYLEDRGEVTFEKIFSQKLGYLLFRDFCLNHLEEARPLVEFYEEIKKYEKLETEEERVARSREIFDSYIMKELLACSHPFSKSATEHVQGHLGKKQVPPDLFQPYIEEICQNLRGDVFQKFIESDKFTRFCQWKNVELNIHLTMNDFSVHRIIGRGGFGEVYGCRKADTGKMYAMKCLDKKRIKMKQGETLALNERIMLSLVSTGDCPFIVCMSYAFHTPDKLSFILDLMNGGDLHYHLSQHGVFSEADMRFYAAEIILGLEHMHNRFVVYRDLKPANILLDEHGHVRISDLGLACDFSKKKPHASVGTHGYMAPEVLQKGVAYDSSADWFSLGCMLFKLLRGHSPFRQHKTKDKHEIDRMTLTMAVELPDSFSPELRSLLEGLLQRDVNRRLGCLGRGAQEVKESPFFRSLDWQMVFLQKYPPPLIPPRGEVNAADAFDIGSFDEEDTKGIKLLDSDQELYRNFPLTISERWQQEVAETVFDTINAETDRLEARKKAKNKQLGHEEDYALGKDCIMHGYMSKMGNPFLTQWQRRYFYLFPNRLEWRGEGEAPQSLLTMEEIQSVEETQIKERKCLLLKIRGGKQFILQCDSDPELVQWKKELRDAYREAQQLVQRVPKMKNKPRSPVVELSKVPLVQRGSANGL
T cell modulator = T cell immune modulators affecting CD8 T cell-vesicle binding. 2C CD8+ T cell-vesicle binding, flow cytometry; hits give low values. response (vesicle binding), % at 7 µM. 330,000 compounds, 0.068% hits;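 active = response, share of CD8 T cells binding vesicles, and their 90th percentile fluorescence all below set limits, cut at about 80% in these data, passing the limit was not always enough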;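 note: values below 100% mean blocked vesicle binding to the CD8+ T cells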
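material = purified 2C TCR transgenic mouse naive CD8+ T cells | controls = Unloaded micro-vesicles (low), QL9 vesicles with 0.7% DMSO (high) | detection = cytometric PE anti-B7-1 and Alexa647 anti-CD8 signals after 1% paraformaldehyde fixation | incubation = binding step 1.5 h, 37 °C, antibody labelling 20 min, ice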
SKN-1 block = inhibitors of C. elegans SKN-1; inhibition, % at 21.8 µM; C. elegans VP596 Pgst-4::GFP/RFP ratio, acrylamide-induced, 24 h; 360,000 compounds, 0.49% hits;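 active = interference check ratio from 0.5 to 1.5 plus GFP to RFP signal ratio inhibition reaching or exceeding a fixed threshold, cut at about 30% in these data, passing the limit was not always enough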
Myeloid diff 2 = myeloid differentiation induction; ER-HoxA9 myeloid progenitors, lysozyme-GFP differentiation, flow cytometry; calls only at 10 µM; 360,000 compounds, 1% hits; AID 624256;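 active = normalized GFP-positive differentiation at or above the plate's own cutoff, the solvent-only control mean plus 3 SD; inconclusive = no clear call, values can overlap the other calls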;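 note: cells exposed to compound for four days before flow analysis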
Myeloid diff CP1 = compounds promoting myeloid differentiation; AID 651706; calls only; ER-HoxA9 myeloid progenitors, GFP/Mac1 double-positive flow; shares compounds with Myeloid diff 2; 2,300 compounds, 2% hits;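 active = share of green or green-and-red cells above 9 and 9% in run 1 or 4 and 3% in run 2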
GFP autofluor = compound fluorescence in myeloid differentiation counter-screen; shares compounds with Myeloid diff 2; ER-HoxA9 myeloid progenitors, no estrogen, GFP autofluorescence flow cytometry; vehicle wells 0%, positive control 100%; fluorescence response, % (concentration not given with the values); 2,300 compounds, 7.4% hits; AID 651707;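 active = over 5% cells positive for green fluorescent reporter, or over 2% positive for both it and APC stain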;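 note: range taken on the double positive population between DMSO and positive control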
Active calls of the source: *; i = inactive; ? = inconclusive; / = no result shown; + = active, no number.

SMILES | Rce1 inhib | Rin1 Abl inh | GRK2 aptamer HTS | T cell modulator | SKN-1 block | Myeloid diff 2 | Myeloid diff CP1 | GFP autofluor
CCCCCC(=O)N1C[C@@H](O)[C@H](n2cc(COC(=O)c3ccccc3)nn2)C[C@@H]1c1ccc(OC)cc1 | / | 2 | / | / | 15 | i | i | 0
COc1ccc(/C=C/c2cccc[n+]2C)c(O)c1 | i | -4 | 0 | 179 | 4 | i | + | 1
Cc1cc(N2CCN(c3nc4ccccc4s3)CC2)n2ncnc2n1 | i | -4 | 0 | 189 | 0 | i | i | 1
CCCCC(=O)NC(=S)Nc1cccc(NC(=O)c2ccccc2)c1 | i | 7 | 2 | 537 | -9 | i | / | /
COCc1c(C(=O)N2CCN(CCOc3ccccc3)CC2)oc2ccccc12 | / | 0 | 5 | 252 | -13 | i | / | /
CCc1ccc(/C=C2/SC(=S)N(CCC(=O)Nc3ccc(C(=O)O)cc3)C2=O)cc1 | i | -4 | 0 | 289 | 23 | i | / | /
CCN(CC)C(=O)CSc1nnc(COc2ccc(OC)cc2)n1N | i | 2 | 2 | 262 | -10 | i | / | /
O=C(Nc1ccc(N2CCOCC2)cc1)c1ccc([N+](=O)[O-])o1 | i | -3 | 0 | 310 | 27 | + | i | 0
COCCN(CC(=O)Nc1cccc(C)c1C)C(=O)c1ccc2ccccc2n1 | / | 1 | 2 | 881 | 10 | i | / | /
COc1cc(C(=O)NNC(=O)CNC(=O)c2ccc(Br)o2)cc(OC)c1OC | i | 7 | 0 | 286 | 20 | i | / | /
CN(C)S(=O)(=O)c1cccc(COC(=O)CCNC(=O)c2ccc([N+](=O)[O-])cc2)c1 | / | 5 | 3 | 272 | 4 | i | / | /
NS(=O)(=O)c1ccc(NC(=S)NCc2ccccc2Cl)cc1 | i | 0 | 1 | 422 | 14 | i | i | 1
CC(=O)N1CCc2c(sc(NC(=O)c3ccc([N+](=O)[O-])o3)c2C#N)C1 | i | -5 | / | / | -3 | + | i | 0
COc1cccc(Cn2cnc3c(N)c(C)c(C)cc32)c1 | i | -1 | 0 | 305 | -6 | i | i | 0
Cc1cc(C(=O)NC2CCCc3c2cnn3-c2cccc(C)c2C)no1 (centres undefined) | i | -2 | 0 | 492 | 10 | + | i | 4
CN(C)c1ccc(C=NN2C(=O)CSC2=S)c(Cl)c1 | / | -1 | / | / | 11 | + | i | 0
COc1ccc2cc(C#N)c(NC(C)C)nc2c1 | i | -2 | 2 | 720 | 9 | i | / | /
Cc1nc(-c2ccc(Cl)cc2)sc1C1(C)CC(c2ccccc2)=NO1 (centres undefined) | i | 5 | / | / | 6 | i | / | /
Oc1ccc(N2CCN(c3nnnn3-c3ccccc3)CC2)cc1 | i | 2 | 0 | 75 | 7 | + | i | 0
CCCCNC(=O)c1onc(CSc2ccc(F)cc2)c1C(=O)O | i | 2 | 1 | 210 | 12 | + | i | 1
COc1ccccc1-c1ccc(SCc2ccc(F)cc2)nn1 | i | -3 | 2 | 217 | 10 | + | i | 1
COc1ccc(/C=C/C(=O)Nc2ccc(C)c(S(=O)(=O)N3CCOCC3)c2)cc1 | / | 3 | 0 | 166 | -5 | i | i | 0
Cc1cc(F)ccc1NS(=O)(=O)c1c(C(=O)N2CCOCC2)c(C)n(C)c1C | i | -3 | 5 | 341 | 12 | i | / | /
CC(=O)c1sc(N/N=C\c2ccccc2O)nc1C | i | 2 | 3 | 432 | -5 | i | / | /
CSCC[C@H](NC(=O)C1CCN(S(=O)(=O)c2ccc(C)cc2)CC1)C(=O)NCc1ccco1 | i | 4 | 0 | 962 | -12 | + | i | 1
SMILES | Rce1 inhib | Rin1 Abl inh | GRK2 aptamer HTS | T cell modulator | SKN-1 block | Myeloid diff 2 | Myeloid diff CP1 | GFP autofluor
Cc1cc(N2CCN(C(c3ccnc4ccccc34)c3nnnn3-c3c(C)cccc3C)CC2)c2ccccc2n1 (centres undefined) | / | / | / | / | -3 | i | i | 0
O=C1c2c(O)cccc2C(C2OC(CO)[C@@H](O)[C@H](O)[C@H]2O)c2cc(CO)cc(O)c21 (some centres undefined) | / | 0 | 2 | 537 | 6 | i | / | /
COc1cccc(/C(O)=C/c2nc3ccc(C(=O)NCCc4ccc(Cl)cc4)cc3[nH]c2=O)c1 | i | 2 | / | / | 22 | + | i | 0
Cc1noc(C)c1CSCC(=O)NCCN1C(=O)S/C(=C\c2ccccc2F)C1=O | i | -3 | 1 | 170 | -14 | i | / | /
O=C(Nc1ccc(N2CCCCC2)c(Cl)c1)c1ccc(N2CCOCC2)c([N+](=O)[O-])c1 | i | -3 | 2 | i | 8 | i | / | /
O=C(CSc1oc(-c2ccccc2)nc1S(=O)(=O)c1ccc(F)cc1)NCC1CCCO1 (centres undefined) | i | 4 | 1 | 438 | -4 | i | i | 0
CN1OC[C@@H]2CN(C(=O)CCc3ccccc3)[C@H](c3cccc(Oc4ccccc4)c3)C[C@@H]21 | / | 0 | / | / | -1 | i | i | 1
N#Cc1ccc(NC(=S)NC(=O)C2CC2)cc1 | / | 3 | / | / | 4 | i | / | /
C(=C\c1ccccc1)/CN1CCN(C(c2cccc3ccccc23)c2nnnn2C2CCCC2)CC1 (centres undefined) | / | 2 | / | / | 0 | i | / | /
N#Cc1c(NC(=O)CCn2cnc3ccccc3c2=O)oc(-c2ccccc2)c1-c1ccccc1 | i | -1 | 2 | 281 | 18 | i | i | 0
CC1(C)c2cc(O)ccc2OC1N1CCOCC1 (centres undefined) | i | 4 | 5 | 570 | -3 | i | / | /
COc1cc(Cl)ccc1OCc1cc(C(=O)N2C[C@]3(C)C[C@H]2CC(C)(C)C3)no1 | i | -1 | 3 | 135 | 20 | i | / | /
Oc1ccccc1N=Cc1ccc[nH]1 | i | -4 | 31 | 383 | -19 | + | i | 0
CN(C)CCN1C(=O)C2C(C(=O)Nc3cc(Cl)cc(Cl)c3)C3C=CC2(O3)C1C(=O)NC1CCCCC1 (centres undefined) | i | 1 | 4 | 838 | 10 | i | / | /
Cc1cc2c(cc1C)-n1nnnc1C(N1CCCNCC1)C(=O)N2 (centres undefined) | / | / | / | / | 2 | / | / | /
Cc1cc(OCC[N+]2(C)CCCCC2)nc2ccccc12 | i | 1 | 0 | 138 | -8 | i | i | 0
CC(C)(C)c1ccc(NC(=O)CN2C(=O)NC(C)(C3CC3)C2=O)cc1 (centres undefined) | / | 0 | 15 | 369 | -7 | i | / | /
CC1Sc2ccc(S(=O)(=O)CCC(=O)Nc3ccccn3)cc2NC1=O (centres undefined) | i | 1 | 0 | 348 | -1 | i | / | /
